Key:
[1] = biological target: Cannabinoid receptor 2 (Homo sapiens) (UniProt P34972); experiment: Antagonist activity at human CB2 receptor in Sf9 cells assessed as GTPgammaS binding; type: functional, cell-based
Method in brief: (§1)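 GTPγ35S binding was read by anti-Gi antibody-capture scintillation proximity assay. Membranes came from CHO cells expressing human CB1 and from Sf9 cells expressing human CB2. Antagonist dose-responses were run against methanandamide at 80% efficacious dose. Kb = IC50/(1+[agonist]/EC50), with four-parameter fits. Values are the mean ± SEM of at least three independent determinations. Selectivity was taken from the CB1 and CB2 Kb values.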

Homo sapiens = organism: Homo sapiens; experiment: Selectivity for human CB1 receptor over human CB2 receptor; method in brief: as §1
[2] = Drug uptake in Rimonabant pretreated Sprague-Dawley rat CB1 rich frontal cerebral cortex at […], iv after 0.25 hrs; type: ADME, organism-based; set-up: route intravenous; conditions: read-out: Drug uptake
Method in brief: (§2)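 Adult male Sprague-Dawley rats (225–250 g) were used, three per time point. […] Ligand was dosed at 30 μg/kg i.v. in intralipid/1% AcOH diluted with water. Frontal cortex was taken at 0.25–8 h, homogenized in MeCN/0.1% HCO2H, centrifuged, and the supernatant quantified by LC-MS (ng/g).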

[3] = Drug uptake in Sprague-Dawley rat frontal cerebral cortex at 30 μg/kg, iv after 8 hrs
[4] = Drug uptake in Sprague-Dawley rat frontal cerebral cortex at 30 μg/kg, iv after 0.25 hrs
[5] = Drug uptake in Sprague-Dawley rat frontal cerebral cortex at 30 μg/kg, iv after 0.5 hrs
[6] = Drug uptake in Rimonabant pretreated Sprague-Dawley rat CB1 rich frontal cerebral cortex at […], iv after 8 hrs; type: ADME, organism-based; set-up: route intravenous; conditions: read-out: Drug uptake; method in brief: as §2

Cannabinoid receptor 2 (Homo sapiens), sequence (P34972 whole entry): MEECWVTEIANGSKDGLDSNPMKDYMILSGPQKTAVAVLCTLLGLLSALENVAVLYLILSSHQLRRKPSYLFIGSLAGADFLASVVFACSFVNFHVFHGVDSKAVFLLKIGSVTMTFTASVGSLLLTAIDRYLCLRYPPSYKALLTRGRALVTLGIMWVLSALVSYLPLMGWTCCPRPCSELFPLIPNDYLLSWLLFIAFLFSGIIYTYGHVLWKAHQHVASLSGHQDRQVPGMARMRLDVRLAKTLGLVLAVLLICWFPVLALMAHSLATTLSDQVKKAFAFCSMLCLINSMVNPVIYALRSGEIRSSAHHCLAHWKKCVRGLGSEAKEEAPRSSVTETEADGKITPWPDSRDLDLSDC

Structure (SMILES): C[C@@H](N[C@@H]1C[C@H](c2cccc(OCCF)c2)N(c2ccc(C(F)(F)F)cc2)C1=O)c1ccccc1
- Kb [1]: > 8260 nM
- Selectivity ratio (Homo sapiens): > 19500
- concentration at 0.25 h [2]: 6.5 ng/g
- concentration at 8 h [3]: 0.7 ng/g
- concentration at 0.25 h [4]: 22 ng/g

Structure (SMILES): COc1cccc([C@H]2C[C@@H](N[C@H](C)c3ccccc3)C(=O)N2c2ccc(C(F)(F)F)cc2)c1 [MEPPEP]
- concentration at 0.25 h [2]: 11.5 ng/g
- concentration at 8 h [3]: 8.5 ng/g
- concentration at 0.25 h [4]: 39 ng/g

Structure (SMILES): C[C@@H](N[C@@H]1C[C@H](c2cccc(OCF)c2)N(c2ccc(C(F)(F)F)cc2)C1=O)c1ccccc1
- Kb [1]: 669 nM
- Selectivity ratio (Homo sapiens): 3580
- concentration at 0.25 h [2]: 9.7 ng/g
- concentration at 8 h [3]: 8.2 ng/g
- concentration at 0.5 h [5]: 39.3 ng/g

Structure (SMILES): COc1cccc([C@H]2C[C@@H](N[C@H](C)c3ccc(F)cc3)C(=O)N2c2ccc(C(F)(F)F)cc2)c1
- Kb [1]: 466 nM
- Selectivity ratio (Homo sapiens): 2160
- concentration at 0.25 h [2]: 17.3 ng/g
- concentration at 8 h [6]: 0.8 ng/g
- concentration at 8 h [3]: 10.5 ng/g
- concentration at 0.5 h [5]: 48 ng/g

Reference: ChEMBL document CHEMBL1140137, “Synthesis, ex vivo evaluation, and radiolabeling of potent 1,5-diphenylpyrrolidin-2-one cannabinoid subtype-1 receptor ligands as candidates for in vivo imaging” (J Med Chem, 2008)
